Bioassay records from PubChem BioAssay.
A selection: hits, their analogues and other compounds. The true share with any hit is near 2.5%.
E-sel inducer: induces E-selectin expression in human endothelial cells; P16581; HUVEC E-selectin immunofluorescence imaging; normalized: neutral wells 0, TNF-alpha wells 100; 260,000 tested, 0.37% active; activation, % at 7.58 µM; AID 686992;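 active = mean E-selectin-positive cell signal at least 10% of the positive control, reached in at least 60% of replicates, without over 20% cell loss; inconclusive = no rule given, readout overlaps actives, possibly toxicity-flagged; inactive = the rest, including those meeting only one limit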
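Test system: HUVEC; input: 3,000 HUVEC/well; measured by: immunofluorescence imaging; read-out: % PE-positive cells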
SIRT5 block: blocks human SIRT5 desuccinylation of peptide | Purified SirT5, succinyl-peptide AMC, trypsin-coupled fluorescence | inhibition, % at 15 µM | 330,000 tested, 1.1% active | AID 652115; in the data active = inhibition above about 15%; inconclusive = no clear call, values can overlap the other calls
DENV2 CPE rescue: DENV2-induced cell death inhibition; CPE inhibition, % at 9.99 µM; DENV2-infected cells, cytopathic effect rescue, plate reader; AID 651640; 350,000 tested, 1.7% active; in the data active = CPE inhibition above about 20%, passing the limit was not always enough; inconclusive = no clear call, values can overlap the other calls; tested in BHK-21 cells;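 also: 0% = median of neutral control wells and 100% = median of positive control wells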
ERAP1 inh: ERAP1 (human) enzyme inhibition; inhibition, % at 10.7 µM; AID 652197; Q9NZ08; recombinant ERAP1, Leu-AMC fluorescence, 60 min; 340,000 tested, 0.15% active;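 active = mean replicate inhibition of at least 30%, or all replicates individually reaching that 30% level; inactive = mean below 30% and not every replicate reaching it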;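 also: 0% = neutral control wells and 100% = L-leucinethiol positive control wells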
Target sequence (Q9NZ08 whole entry, looked up): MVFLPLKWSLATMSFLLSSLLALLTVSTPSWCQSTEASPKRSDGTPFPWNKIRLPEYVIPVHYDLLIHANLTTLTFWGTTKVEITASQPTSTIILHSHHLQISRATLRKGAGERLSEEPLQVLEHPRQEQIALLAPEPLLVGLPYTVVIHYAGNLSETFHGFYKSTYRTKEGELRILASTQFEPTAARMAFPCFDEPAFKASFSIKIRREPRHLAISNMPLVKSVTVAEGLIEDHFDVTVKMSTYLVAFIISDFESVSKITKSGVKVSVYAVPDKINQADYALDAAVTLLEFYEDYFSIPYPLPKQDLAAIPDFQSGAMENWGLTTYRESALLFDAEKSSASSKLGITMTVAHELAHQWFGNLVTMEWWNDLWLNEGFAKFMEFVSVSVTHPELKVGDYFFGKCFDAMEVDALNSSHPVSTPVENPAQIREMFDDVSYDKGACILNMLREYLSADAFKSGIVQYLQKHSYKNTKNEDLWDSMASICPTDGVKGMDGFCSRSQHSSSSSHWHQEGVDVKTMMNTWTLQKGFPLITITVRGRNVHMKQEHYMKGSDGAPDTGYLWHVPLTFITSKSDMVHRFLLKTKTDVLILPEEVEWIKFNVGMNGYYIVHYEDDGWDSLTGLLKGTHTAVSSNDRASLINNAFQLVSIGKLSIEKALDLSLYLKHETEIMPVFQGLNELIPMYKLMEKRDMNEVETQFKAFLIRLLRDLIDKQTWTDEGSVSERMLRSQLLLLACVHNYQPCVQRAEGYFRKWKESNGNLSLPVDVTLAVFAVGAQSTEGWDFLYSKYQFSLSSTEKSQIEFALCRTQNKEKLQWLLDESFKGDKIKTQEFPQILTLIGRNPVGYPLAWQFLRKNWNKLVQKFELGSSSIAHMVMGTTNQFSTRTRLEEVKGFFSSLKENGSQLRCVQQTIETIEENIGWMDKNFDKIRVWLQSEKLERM
PglD DTNB: inhibitors of Campylobacter jejuni PglD acetyltransferase | inhibition, % at 12.5 µM | 360,000 tested, 0.098% active | purified PglD enzyme, DTNB colorimetric CoA detection; in the data active = inhibition above about 16%, passing the limit was not always enough; inconclusive = no clear call, values can overlap the other calls
PglD inh SP: blocks Campylobacter jejuni PglD acetyltransferase activity | shares compounds with PglD DTNB | Purified C. jejuni PglD, DTNB absorbance 412 nm | inhibition, % at 20 µM | 320 tested, under 10 active | AID 743156;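 active = mean inhibition across replicates of at least 20% with every single replicate also at 20% or more; inconclusive = mean inhibition at least 20% but some replicate falls below 20%; inactive = mean inhibition under 20% and not all replicates reach it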;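 also: initial rate of CoA release by acetyl transfer from AcCoA to the UDP-4-amino sugar; 0% = median of neutral control wells and 100% = median of positive control wells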
* marks the source's active call; other numbers are inactive results.

Screening COc1ccc(S(=O)(=O)N2CCCCC2)cc1NC(=S)Nc1ccccc1 returned PglD DTNB 23* and PglD inh SP -2.
Screening CCN(C(=O)c1cc(S(=O)(=O)N2CCc3ccccc32)cn1C)c1ccccc1 returned E-sel inducer 0, SIRT5 block -14, DENV2 CPE rescue -6, ERAP1 inh 1 and PglD DTNB -1.
Screening O=C(NCCCN=C1NS(=O)(=O)c2ccccc21)c1ccncc1 returned PglD DTNB 25* and PglD inh SP 2.
Screening O=C1N=C2SCCN2/C1=C\c1ccc(Cl)cc1 returned PglD DTNB 30* and PglD inh SP -2.
CS(=O)(=O)Nc1ccc(C2=NN(S(=O)(=O)c3ccccc3)C(c3cccs3)C2)cc1 (stereo not drawn) was read as PglD DTNB 2.
For CCC(Oc1ccccc1F)C(=O)NCCCn1ccnc1 (stereo not drawn) the results were E-sel inducer 0, SIRT5 block 2, DENV2 CPE rescue inconclusive, ERAP1 inh 0, PglD DTNB 37* and PglD inh SP -3.
COc1ccc(S(=O)(=O)N(c2onc(C)c2Cl)S(=O)(=O)c2ccc(OC)cc2)cc1 was read as E-sel inducer 0 and PglD DTNB -4.
CC1Oc2ccccc2N(CC(=O)N2CCCCC2)C1=O (stereo not drawn) was read as SIRT5 block 1, DENV2 CPE rescue -3, ERAP1 inh 1, PglD DTNB 25* and PglD inh SP inconclusive.
For CCCNC(=O)C(Cc1ccc(F)cc1)NC(=O)c1ccc(C#N)cc1 (stereo not drawn) the results were E-sel inducer 0, DENV2 CPE rescue -5 and PglD DTNB -1.
`CCCC(=O)Nc1ccc2c(c1)OC[C@H](C)N(Cc1cccc(F)c1)C[C@@H](C)[C@@H](OC)CN(C)C2=O` gave E-sel inducer 1, SIRT5 block -2, DENV2 CPE rescue 1, ERAP1 inh 0 and PglD DTNB 2.
Screening C[C@@H]1CN([C@H](C)CO)S(=O)(=O)c2ccc(C3=CCCCC3)cc2O[C@@H]1CN(C)C(=O)Cc1ccccc1 returned E-sel inducer 0, SIRT5 block 13, DENV2 CPE rescue -3, ERAP1 inh 0 and PglD DTNB -2.
For CCOC(=O)c1[nH]c(C)c(C)c1C the results were PglD DTNB 25* and PglD inh SP -1.
Screening Cc1ccc2oc(=O)c(/C=C(\O)CC(C)C)nc2c1 returned PglD DTNB 21* and PglD inh SP 2.
For COc1cc(/C=N/Nc2nc(N3CCCC3)nc(N3CCCC3)n2)ccc1O the results were PglD DTNB -168.
`CN1CCN(S(=O)(=O)c2cccc(C(=O)Nc3sccc3C(N)=O)c2)CC1` gave E-sel inducer 0, SIRT5 block 2, DENV2 CPE rescue 2, ERAP1 inh 2 and PglD DTNB 1.
CS(=O)(=O)N(CC(=O)NCCSc1ccccn1)c1cccc2ccccc12 was read as SIRT5 block -1, ERAP1 inh 1, PglD DTNB 20* and PglD inh SP -3.
`C[C@@H]1CN([C@@H](C)CO)C(=O)c2cc(NS(=O)(=O)c3ccc(F)cc3)ccc2O[C@@H](C)CCCCO[C@H]1CN(C)CC1CCCCC1` gave E-sel inducer 0, SIRT5 block 9, DENV2 CPE rescue -19, ERAP1 inh 2 and PglD DTNB -1.
COc1ccc(C#Cc2ccc([C@H]3[C@H]4CN(S(=O)(=O)c5cn(C)cn5)CCCCN4[C@H]3CO)cc2)cc1 was read as E-sel inducer 0, SIRT5 block 5, DENV2 CPE rescue -3, ERAP1 inh -3 and PglD DTNB -3.
`O=C(O)C1Nc2c(Cl)cc(Cl)cc2C2C=CCC12` (stereo not drawn) gave PglD DTNB -1.
For COc1ccccc1C#Cc1ccc2c(c1)[C@@H]1[C@@H](CCN1C(=O)c1ccc(F)cc1)[C@@H](CO)N2 the results were E-sel inducer 0, SIRT5 block 5, DENV2 CPE rescue 2, ERAP1 inh -1 and PglD DTNB 1.
Screening C[C@H](CO)N1C[C@H](C)[C@H](CN(C)S(=O)(=O)c2cn(C)cn2)Oc2ccc(NC(=O)C3CC3)cc2CC1=O returned E-sel inducer 0, SIRT5 block -1, DENV2 CPE rescue 7, ERAP1 inh -1 and PglD DTNB 0.
`C[C@H]1CN([C@@H](C)CO)C(=O)c2cccc(NC(=O)Nc3cccc4ccccc34)c2O[C@@H]1CN(C)C(=O)Nc1ccc(F)cc1` gave E-sel inducer -3, DENV2 CPE rescue -8, ERAP1 inh 0 and PglD DTNB -4.
`CCOC(=O)Cc1nnc(NC(=O)CSc2ncc(-c3ccccc3)nn2)s1` gave E-sel inducer 2, SIRT5 block 0, DENV2 CPE rescue 5, ERAP1 inh -2 and PglD DTNB 2.
`OC[C@@H]1CN(C2CCCC2)C[C@H](n2cnc3c(N4CCCC4)ncnc32)O1` gave E-sel inducer 0, DENV2 CPE rescue -16, ERAP1 inh -2 and PglD DTNB 7.
COCCNC(=O)CCCC(=O)NCCOC was read as PglD DTNB 35* and PglD inh SP -2.
For COc1cccc(C(=O)C2CCCN(Cc3cccc(OCCO)c3)C2)c1 (stereo not drawn) the results were E-sel inducer 0, SIRT5 block -11, DENV2 CPE rescue 5, ERAP1 inh -1 and PglD DTNB 16.
O=C(CNS(=O)(=O)c1ccc2ccccc2c1)OCc1nnc(-c2ccccc2)o1 was read as PglD DTNB 34* and PglD inh SP 0.
`CC1Cc2ccccc2N1C(=O)c1ccc(N2CCCC2)c([N+](=O)[O-])c1` (stereo not drawn) gave SIRT5 block 1, DENV2 CPE rescue 1, ERAP1 inh -1, PglD DTNB 22* and PglD inh SP 7.
Screening COc1cc(C(=O)Nc2nnc(SC)s2)c([N+](=O)[O-])cc1OC returned SIRT5 block -4, DENV2 CPE rescue inconclusive and ERAP1 inh 1.
Screening COc1cccc(C2CC(c3ccc(Cl)cc3)n3nc(N)nc3N2)c1 (stereo not drawn) returned E-sel inducer 0, DENV2 CPE rescue 3, PglD DTNB 26* and PglD inh SP 4.
`CCC(=O)N1CCCCN2[C@@H](CO)[C@@H](c3ccc(C#Cc4ccccc4F)cc3)[C@@H]2C1` gave E-sel inducer 0, SIRT5 block -4, DENV2 CPE rescue inconclusive, ERAP1 inh 5 and PglD DTNB 11.
Screening O=S(=O)(Nc1ccc(Cl)cc1)c1cccc2nsnc12 returned E-sel inducer 0, SIRT5 block 11, DENV2 CPE rescue 0, ERAP1 inh -1, PglD DTNB 21* and PglD inh SP -5.
